Converted amounts (≈) assume the structure as drawn. The source made the active and inactive calls. The rule behind the calls is not given here.
Assays:
[1] = test system: Mycobacterium tuberculosis; experiment: Antituberculosis activity against Mycobacterium tuberculosis H37Rv after 7 days by MTT assay; assay type: functional; conditions: 168 h
How it was run: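 Colorimetric MTT microassay: serial 2-fold dilutions from DMSO stocks in Middlebrook 7H9 broth, bacterial suspension in 7H9 added. After 6 days, MTT (1 mg/mL) added; 1 day later solubilization buffer, OD 570 nm. MIC = lowest concentration inhibiting growth, untreated bacilli as growth control.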

THP-1 = experiment: Cytotoxicity against human THP1 cells after 72 hrs by MTT assay; assay type: cell-based; conditions: THP-1, 72 h
[2] = Selectivity index, ratio of IC50 for human THP1 cells to MIC for Mycobacterium tuberculosis H37Rv; assay type: functional, THP-1
[3] = test system: Mycobacterium tuberculosis; experiment: Antimycobacterial activity against Mycobacterium tuberculosis assessed as inhibition of mycolic acid biosynthesis by TLC; assay type: functional, organism-based
How it was run: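 Cells saponified in 40% KOH/methoxyethanol overnight at 100 °C, acidified with H2SO4, lipids ether-extracted, fatty acids methylated; methyl esters resolved by silica TLC in dichloromethane, phosphorimaged.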

[4] = test system: Mycobacterium tuberculosis; experiment: Selectivity ratio of MIC for isoniazid to compound for Mycobacterium tuberculosis 1400; assay type: functional
[5] = test system: Mycobacterium tuberculosis; experiment: Selectivity ratio of MIC for isoniazid to compound for Mycobacterium tuberculosis MYC5165; assay type: functional

Structure (SMILES) | MIC [1] [µM] | IC50 (THP-1) [µM] | Selectivity Index [2] | other results
CCOc1ccc(/C=C/C(=O)N/N=c2/[nH]ncc3ccccc23)cc1 | 12 (≈ 4.01 µg/mL) | – | – | –
CC(C)=CCC/C(C)=C/COc1ccc(/C=C/C(=O)NNC(=O)c2ccncc2)cc1 | 1.9 (≈ 0.797 µg/mL) | 43 | 22 | inhibition [3]: Active
COc1ccc(/C=C/c2nnc3c4ccccc4cnn23)cc1 | 53 (≈ 16 µg/mL) | 695 | 13 | –
FC(F)(F)COc1ccc(C2CC2c2nnc3c4ccccc4cnn23)cc1 (racemic) | 1300 (≈ 500 µg/mL) | – | – | –
COc1ccc(/C=C/C(=O)NNC(=O)c2ccncc2)cc1 | 0.3 (≈ 0.0892 µg/mL) | 168 | 560 | inhibition [3]: Active
CC(C)=CCOc1ccc(C2CC2c2nnc3c4ccccc4cnn23)cc1 (racemic) | 21 (≈ 7.78 µg/mL) | – | – | –
CC(C)=CCOc1ccc(/C=C/c2nnc3c4ccccc4cnn23)cc1 | 1.4 (≈ 0.499 µg/mL) | 449 | 320 | Ratio [4]: 100; Ratio [5]: 1800
FC(F)(F)COc1ccc(/C=C/c2nnc3c4ccccc4cnn23)cc1 | 170 (≈ 63 µg/mL) | – | – | –
O=C(/C=C/c1ccc(OC(F)(F)F)cc1)NNC(=O)c1ccncc1 | 1.1 (≈ 0.386 µg/mL) | – | – | inhibition [3]: Active
CCOc1ccc(/C=C/C(=O)NNC(=O)c2ccncc2)cc1 | 1.3 (≈ 0.405 µg/mL) | – | – | inhibition [3]: Active
O=C(/C=C/c1ccc(OC(F)(F)F)cc1)N/N=c1/[nH]ncc2ccccc12 | 21 (≈ 7.86 µg/mL) | – | – | –
CCOc1ccc(C2CC2c2nnc3c4ccccc4cnn23)cc1 (racemic) | 378 (≈ 125 µg/mL) | – | – | –
COc1ccc(/C=C/C(=O)N[C@@H]2CONC2=O)cc1 | 950 (≈ 249 µg/mL) | – | – | –
FC(F)(F)Oc1ccc(C2CC2c2nnc3c4ccccc4cnn23)cc1 (racemic) | 170 (≈ 63 µg/mL) | – | – | –
CC(C)=CCOc1ccc(/C=C/C(=O)N/N=c2/[nH]ncc3ccccc23)cc1 | 21 (≈ 7.86 µg/mL) | 26 | 1 | –
NNC(=O)c1ccncc1 [ISONIAZID] | 0.6 (≈ 0.0823 µg/mL) | > 3650 | >6081 | –
COc1ccc(/C=C/C(=O)N/N=c2/[nH]ncc3ccccc23)cc1 | 50 (≈ 16 µg/mL) | 437 | 8 | –
O=C(/C=C/c1ccc(OCC(F)(F)F)cc1)NNC(=O)c1ccncc1 | 2.2 (≈ 0.804 µg/mL) | – | – | inhibition [3]: Active
O=C(/C=C/c1ccc(OCC(F)(F)F)cc1)N/N=c1/[nH]ncc2ccccc12 | 20 (≈ 7.77 µg/mL) | – | – | –
CC(C)=CCOc1ccc(/C=C/C(=O)NNC(=O)c2ccncc2)cc1 | 2.3 (≈ 0.808 µg/mL) | 256 | 111 | inhibition [3]: Active
COc1ccc(C2CC2c2nnc3c4ccccc4cnn23)cc1 (racemic) | 395 (≈ 125 µg/mL) | – | – | –
CC(C)=CCC/C(C)=C/COc1ccc(/C=C/C(=O)N/N=c2/[nH]ncc3ccccc23)cc1 | 72 (≈ 31.9 µg/mL) | 56 | 0.8 | –
CCOc1ccc(/C=C/c2nnc3c4ccccc4cnn23)cc1 | 39 (≈ 12.3 µg/mL) | – | – | –
FC(F)(F)Oc1ccc(/C=C/c2nnc3c4ccccc4cnn23)cc1 | 702 (≈ 250 µg/mL) | – | – | –
CC(C)=CCC/C(C)=C/COc1ccc(C2CC2c2nnc3c4ccccc4cnn23)cc1 (racemic) | 28 (≈ 12.3 µg/mL) | – | – | –
CC(C)=CCC/C(C)=C/COc1ccc(/C=C/c2nnc3c4ccccc4cnn23)cc1 | 19 (≈ 8.07 µg/mL) | 259 | 13 | –
